System: HEK-293T
Assay: Multiplex assay against HEK293T
Assay type: toxicity, cell-based
Settings: human
Outline: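 Cells stained live at seeding with Hoechst33342, BioTracker Green Microtubule Cytoskeleton Dye, MitoTracker Red and Annexin V Alexa Fluor 680 were imaged on a CQ1 microscope at 37°C and 5% CO2 after compound addition. Their classification by CellPathfinder machine-learning gating ran from Hoechst high-intensity objects versus normal cells, to healthy, pyknosed or fragmented nuclei among normal cells, to mitotic or apoptotic among pyknosed cells. Tubulin, mitochondrial-mass and membrane-permeability phenotypes are per cents of healthy-nucleus cells.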

[1] = 12 h, 1 µM, compound concentration 1 uM, replicate 1
[2] = 12 h, 1 µM, compound concentration 1 uM, replicate 2
[3] = 12 h, 10 µM, compound concentration 10 uM, replicate 1
[4] = 12 h, 10 µM, compound concentration 10 uM, replicate 2
[5] = 24 h, 1 µM, compound concentration 1 uM, replicate 1
[6] = 24 h, 1 µM, compound concentration 1 uM, replicate 2
[7] = 24 h, 10 µM, compound concentration 10 uM, replicate 1
[8] = 24 h, 10 µM, compound concentration 10 uM, replicate 2
[9] = 48 h, 1 µM, compound concentration 1 uM, replicate 1
[10] = 48 h, 1 µM, compound concentration 1 uM, replicate 2
[11] = 48 h, 10 µM, compound concentration 10 uM, replicate 1
[12] = 48 h, 10 µM, compound concentration 10 uM, replicate 2

Cn1cc(C(=O)OCC2CCN(CCNS(C)(=O)=O)CC2)c2ccccc21
Population Apoptotic (%) [1]: 39% | Population Fragmented Nuclei (%) [1]: 5% | Population Healthy Nuclei (%) [1]: 83% | Population Hoechst High Intensity Objects (%) [1]: 7% | Population Membrane Permeable-Phenotype (%) [1]: 0% | Population Mitochondria Different-Phenotype (%) [1]: 35% | Population Mitotic Cells (%) [1]: 60% | Population Normal (%) [1]: 92% | Population Pyknosed Nuclei (%) [1]: 10% | Population Tubulin-Different-Phenotype (%) [1]: 22% | Total Cell Count [1]: 466 | Population Apoptotic (%) [2]: 56% | Population Fragmented Nuclei (%) [2]: 9% | Population Healthy Nuclei (%) [2]: 76% | Population Hoechst High Intensity Objects (%) [2]: 8% | Population Mitochondria Different-Phenotype (%) [2]: 62% | Population Mitotic Cells (%) [2]: 43% | Population Normal (%) [2]: 91% | Population Pyknosed Nuclei (%) [2]: 14% | Population Tubulin-Different-Phenotype (%) [2]: 28% | Total Cell Count [2]: 248 | Population Apoptotic (%) [3]: 47% | Population Fragmented Nuclei (%) [3]: 10% | Population Healthy Nuclei (%) [3]: 73% | Population Hoechst High Intensity Objects (%) [3]: 6% | Population Membrane Permeable-Phenotype (%) [3]: 0% | Population Mitochondria Different-Phenotype (%) [3]: 55% | Population Mitotic Cells (%) [3]: 52% | Population Normal (%) [3]: 93% | Population Pyknosed Nuclei (%) [3]: 15% | Population Tubulin-Different-Phenotype (%) [3]: 53% | Total Cell Count [3]: 479 | Population Apoptotic (%) [4]: 43% | Population Healthy Nuclei (%) [4]: 71% | Population Hoechst High Intensity Objects (%) [4]: 10% | Population Mitochondria Different-Phenotype (%) [4]: 73% | Population Mitotic Cells (%) [4]: 56% | Population Normal (%) [4]: 89% | Population Pyknosed Nuclei (%) [4]: 18% | Population Tubulin-Different-Phenotype (%) [4]: 47% | Total Cell Count [4]: 393 | Population Apoptotic (%) [5]: 29% | Population Fragmented Nuclei (%) [5]: 6% | Population Healthy Nuclei (%) [5]: 82% | Population Hoechst High Intensity Objects (%) [5]: 4% | Population Membrane Permeable-Phenotype (%) [5]: 1% | Population Mitochondria Different-Phenotype (%) [5]: 21% | Population Mitotic Cells (%) [5]: 70% | Population Normal (%) [5]: 95% | Population Pyknosed Nuclei (%) [5]: 10% | Population Tubulin-Different-Phenotype (%) [5]: 16% | Total Cell Count [5]: 650 | Population Apoptotic (%) [6]: 48% | Population Fragmented Nuclei (%) [6]: 12% | Population Healthy Nuclei (%) [6]: 76% | Population Hoechst High Intensity Objects (%) [6]: 5% | Population Membrane Permeable-Phenotype (%) [6]: 0% | Population Mitochondria Different-Phenotype (%) [6]: 42% | Population Mitotic Cells (%) [6]: 51% | Population Normal (%) [6]: 94% | Population Tubulin-Different-Phenotype (%) [6]: 17% | Total Cell Count [6]: 283 | Population Apoptotic (%) [7]: 35% | Population Fragmented Nuclei (%) [7]: 11% | Population Healthy Nuclei (%) [7]: 74% | Population Hoechst High Intensity Objects (%) [7]: 5% | Population Membrane Permeable-Phenotype (%) [7]: 1% | Population Mitochondria Different-Phenotype (%) [7]: 43% | Population Mitotic Cells (%) [7]: 64% | Population Normal (%) [7]: 94% | Population Pyknosed Nuclei (%) [7]: 13% | Population Tubulin-Different-Phenotype (%) [7]: 50% | Total Cell Count [7]: 587 | Population Apoptotic (%) [8]: 48% | Population Fragmented Nuclei (%) [8]: 10% | Population Healthy Nuclei (%) [8]: 79% | Population Hoechst High Intensity Objects (%) [8]: 6% | Population Membrane Permeable-Phenotype (%) [8]: 0% | Population Mitochondria Different-Phenotype (%) [8]: 56% | Population Mitotic Cells (%) [8]: 51% | Population Normal (%) [8]: 93% | Population Pyknosed Nuclei (%) [8]: 9% | Population Tubulin-Different-Phenotype (%) [8]: 37% | Total Cell Count [8]: 491 | Population Apoptotic (%) [9]: 25% | Population Fragmented Nuclei (%) [9]: 12% | Population Healthy Nuclei (%) [9]: 78% | Population Hoechst High Intensity Objects (%) [9]: 3% | Population Membrane Permeable-Phenotype (%) [9]: 1% | Population Mitochondria Different-Phenotype (%) [9]: 12% | Population Mitotic Cells (%) [9]: 74% | Population Normal (%) [9]: 96% | Population Pyknosed Nuclei (%) [9]: 8% | Population Tubulin-Different-Phenotype (%) [9]: 10% | Total Cell Count [9]: 1090 | Population Apoptotic (%) [10]: 44% | Population Fragmented Nuclei (%) [10]: 11% | Population Healthy Nuclei (%) [10]: 82% | Population Hoechst High Intensity Objects (%) [10]: 4% | Population Membrane Permeable-Phenotype (%) [10]: 3% | Population Mitochondria Different-Phenotype (%) [10]: 23% | Population Mitotic Cells (%) [10]: 55% | Population Normal (%) [10]: 95% | Population Pyknosed Nuclei (%) [10]: 6% | Population Tubulin-Different-Phenotype (%) [10]: 11% | Total Cell Count [10]: 490 | Population Apoptotic (%) [11]: 38% | Population Fragmented Nuclei (%) [11]: 16% | Population Healthy Nuclei (%) [11]: 77% | Population Hoechst High Intensity Objects (%) [11]: 6% | Population Membrane Permeable-Phenotype (%) [11]: 1% | Population Mitochondria Different-Phenotype (%) [11]: 31% | Population Mitotic Cells (%) [11]: 61% | Population Normal (%) [11]: 93% | Population Pyknosed Nuclei (%) [11]: 6% | Population Tubulin-Different-Phenotype (%) [11]: 28% | Total Cell Count [11]: 883 | Population Fragmented Nuclei (%) [12]: 13% | Population Healthy Nuclei (%) [12]: 79% | Population Hoechst High Intensity Objects (%) [12]: 4% | Population Membrane Permeable-Phenotype (%) [12]: 0% | Population Mitochondria Different-Phenotype (%) [12]: 37% | Population Normal (%) [12]: 95% | Population Tubulin-Different-Phenotype (%) [12]: 26% | Total Cell Count [12]: 758

C=CCN1C[C@H](C(=O)N(CCCN(C)C)C(=O)NCC)C[C@@H]2c3cccc4[nH]cc(c34)C[C@H]21 [CABERGOLINE]
Population Apoptotic (%) [1]: 36% | Population Fragmented Nuclei (%) [1]: 4% | Population Healthy Nuclei (%) [1]: 76% | Population Hoechst High Intensity Objects (%) [1]: 8% | Population Membrane Permeable-Phenotype (%) [1]: 0% | Population Mitochondria Different-Phenotype (%) [1]: 51% | Population Mitotic Cells (%) [1]: 63% | Population Normal (%) [1]: 91% | Population Pyknosed Nuclei (%) [1]: 18% | Population Tubulin-Different-Phenotype (%) [1]: 41% | Total Cell Count [1]: 370 | Population Apoptotic (%) [2]: 37% | Population Fragmented Nuclei (%) [2]: 5% | Population Healthy Nuclei (%) [2]: 79% | Population Mitochondria Different-Phenotype (%) [2]: 68% | Population Mitotic Cells (%) [2]: 62% | Population Pyknosed Nuclei (%) [2]: 14% | Population Tubulin-Different-Phenotype (%) [2]: 24% | Total Cell Count [2]: 322 | Population Apoptotic (%) [3]: 53% | Population Fragmented Nuclei (%) [3]: 8% | Population Healthy Nuclei (%) [3]: 76% | Population Hoechst High Intensity Objects (%) [3]: 12% | Population Membrane Permeable-Phenotype (%) [3]: 0% | Population Mitochondria Different-Phenotype (%) [3]: 65% | Population Mitotic Cells (%) [3]: 46% | Population Normal (%) [3]: 87% | Population Pyknosed Nuclei (%) [3]: 14% | Population Tubulin-Different-Phenotype (%) [3]: 54% | Total Cell Count [3]: 438 | Population Apoptotic (%) [4]: 60% | Population Fragmented Nuclei (%) [4]: 6% | Population Healthy Nuclei (%) [4]: 78% | Population Hoechst High Intensity Objects (%) [4]: 8% | Population Mitochondria Different-Phenotype (%) [4]: 81% | Population Mitotic Cells (%) [4]: 40% | Population Normal (%) [4]: 91% | Population Tubulin-Different-Phenotype (%) [4]: 55% | Total Cell Count [4]: 371 | Population Apoptotic (%) [5]: 43% | Population Fragmented Nuclei (%) [5]: 9% | Population Healthy Nuclei (%) [5]: 80% | Population Hoechst High Intensity Objects (%) [5]: 4% | Population Membrane Permeable-Phenotype (%) [5]: 1% | Population Mitochondria Different-Phenotype (%) [5]: 29% | Population Mitotic Cells (%) [5]: 56% | Population Normal (%) [5]: 95% | Population Pyknosed Nuclei (%) [5]: 10% | Population Tubulin-Different-Phenotype (%) [5]: 20% | Total Cell Count [5]: 512 | Population Apoptotic (%) [6]: 40% | Population Fragmented Nuclei (%) [6]: 6% | Population Healthy Nuclei (%) [6]: 83% | Population Hoechst High Intensity Objects (%) [6]: 6% | Population Membrane Permeable-Phenotype (%) [6]: 0% | Population Mitochondria Different-Phenotype (%) [6]: 46% | Population Mitotic Cells (%) [6]: 59% | Population Normal (%) [6]: 93% | Population Pyknosed Nuclei (%) [6]: 9% | Population Tubulin-Different-Phenotype (%) [6]: 19% | Total Cell Count [6]: 406 | Population Apoptotic (%) [7]: 37% | Population Fragmented Nuclei (%) [7]: 10% | Population Healthy Nuclei (%) [7]: 77% | Population Hoechst High Intensity Objects (%) [7]: 8% | Population Membrane Permeable-Phenotype (%) [7]: 0% | Population Mitochondria Different-Phenotype (%) [7]: 51% | Population Mitotic Cells (%) [7]: 62% | Population Normal (%) [7]: 91% | Population Pyknosed Nuclei (%) [7]: 11% | Population Tubulin-Different-Phenotype (%) [7]: 48% | Total Cell Count [7]: 556 | Population Apoptotic (%) [8]: 42% | Population Healthy Nuclei (%) [8]: 79% | Population Hoechst High Intensity Objects (%) [8]: 12% | Population Mitochondria Different-Phenotype (%) [8]: 64% | Population Mitotic Cells (%) [8]: 57% | Population Normal (%) [8]: 87% | Population Pyknosed Nuclei (%) [8]: 9% | Population Tubulin-Different-Phenotype (%) [8]: 43% | Total Cell Count [8]: 425 | Population Apoptotic (%) [9]: 13% | Population Fragmented Nuclei (%) [9]: 12% | Population Healthy Nuclei (%) [9]: 80% | Population Hoechst High Intensity Objects (%) [9]: 4% | Population Membrane Permeable-Phenotype (%) [9]: 1% | Population Mitochondria Different-Phenotype (%) [9]: 21% | Population Mitotic Cells (%) [9]: 86% | Population Normal (%) [9]: 95% | Population Pyknosed Nuclei (%) [9]: 7% | Population Tubulin-Different-Phenotype (%) [9]: 16% | Total Cell Count [9]: 763 | Population Apoptotic (%) [10]: 35% | Population Fragmented Nuclei (%) [10]: 11% | Population Healthy Nuclei (%) [10]: 81% | Population Hoechst High Intensity Objects (%) [10]: 3% | Population Mitochondria Different-Phenotype (%) [10]: 23% | Population Mitotic Cells (%) [10]: 65% | Population Normal (%) [10]: 96% | Population Pyknosed Nuclei (%) [10]: 6% | Population Tubulin-Different-Phenotype (%) [10]: 10% | Total Cell Count [10]: 633 | Population Apoptotic (%) [11]: 26% | Population Fragmented Nuclei (%) [11]: 13% | Population Healthy Nuclei (%) [11]: 76% | Population Hoechst High Intensity Objects (%) [11]: 5% | Population Membrane Permeable-Phenotype (%) [11]: 0% | Population Mitochondria Different-Phenotype (%) [11]: 35% | Population Mitotic Cells (%) [11]: 73% | Population Normal (%) [11]: 94% | Population Pyknosed Nuclei (%) [11]: 9% | Population Tubulin-Different-Phenotype (%) [11]: 25% | Total Cell Count [11]: 786 | Population Apoptotic (%) [12]: 43% | Population Fragmented Nuclei (%) [12]: 10% | Population Healthy Nuclei (%) [12]: 82% | Population Hoechst High Intensity Objects (%) [12]: 6% | Population Mitochondria Different-Phenotype (%) [12]: 32% | Population Mitotic Cells (%) [12]: 56% | Population Normal (%) [12]: 93% | Population Pyknosed Nuclei (%) [12]: 6% | Population Tubulin-Different-Phenotype (%) [12]: 20% | Total Cell Count [12]: 676

From ChEMBL document CHEMBL5058577, “EUbOPEN Chemogenomics Library 2 (Multiplex)” (2022)
